Each structure is given as a SMILES string. A number with no mark means an inactive call. Active and inactive are the calls of the source.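 The calls were made as follows: active = inhibition above 10%; inactive = the rest.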

Hexokinase-4 (Homo sapiens), sequence (P35557 whole entry, looked up): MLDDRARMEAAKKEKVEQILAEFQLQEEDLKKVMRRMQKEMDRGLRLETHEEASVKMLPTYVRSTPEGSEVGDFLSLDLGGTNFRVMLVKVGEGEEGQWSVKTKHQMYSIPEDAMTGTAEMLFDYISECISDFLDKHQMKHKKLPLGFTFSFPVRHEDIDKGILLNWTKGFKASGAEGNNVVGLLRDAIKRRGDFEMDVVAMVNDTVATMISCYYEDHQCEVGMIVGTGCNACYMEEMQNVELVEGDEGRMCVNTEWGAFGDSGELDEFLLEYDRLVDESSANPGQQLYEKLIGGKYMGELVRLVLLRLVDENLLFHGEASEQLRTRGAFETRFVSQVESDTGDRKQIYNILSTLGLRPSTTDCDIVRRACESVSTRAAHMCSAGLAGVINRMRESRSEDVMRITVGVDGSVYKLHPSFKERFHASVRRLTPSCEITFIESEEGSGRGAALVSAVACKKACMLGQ

For the test, the target named is Hexokinase-4 (Homo sapiens) (UniProt P35557). The test can be described thus: human glucokinase inhibition, counter-screen for TbHK1 inhibitor project, biochemical, recombinant hGlck (AID 492951). To be noted: G6PDH-coupled NADH absorbance 340 nm, at 10 µM; hits give high values. In outline: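 Material: Recombinant human glucokinase, G6PDH-coupled | Medium: TEA buffer pH 7.9 with 3.3 mM MgCl2, 0.75 mM NAD+ | Also added: 20 mM glucose as reaction starter, plus 1 mM ATP | Compound dosing: One dose, 10 µM final | Schedule: 10 min preincubation at room temperature | Measured by: A340 of NADH | Repeats: Three replicates per compound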
Turning to `CC(C)(C)c1ccc(C(=O)N2CCC(=O)c3ccc(Cl)cc32)cc1`, the result was inactive. On to `COc1ccc(C(=O)Nc2ccc(Cl)cc2C(=O)O)cc1`, for which the outcome was inactive. As to `O=C(Cn1sc2ccccc2c1=O)NC1CCCCC1`, the inhibition is 8.01%. On to `CC(C)(C)c1ccc(C(=O)Nc2cc(Cl)c(F)cc2C(=O)O)cc1`, for which the outcome was inactive.

As to `O=C(Nc1cc(Cl)ccc1C(=O)O)c1ccc(-c2cccs2)cc1`, the inhibition is 30.3% (active). For the compound `COc1ccc(C(=O)Nc2cc(I)ccc2C(=O)O)cc1`, the result was inactive.

In the case of `COc1ccc(C(=O)Nc2c(C(=O)O)ccc(Cl)c2Cl)cc1`, the inhibition is 10.6%.

For the compound `O=C(O)c1ccc(Cl)cc1NC(=O)C1CCOCC1`, the outcome was inactive.

For the compound `CC(C)c1cccc(C(=O)Nc2cc(Cl)ccc2C(=O)O)c1`, the outcome was inactive. Take `O=c1c2cc(C(F)(F)F)ccc2sn1-c1ccccc1`: the inhibition is 45.7% (active). `CC(C)(C)c1ccc(C(=O)Nc2cc(Cl)ccc2-c2nn[nH]n2)cc1`: the inhibition is 28.4% (active). Regarding `O=C(CCn1sc2ccccc2c1=O)Nc1ccccc1`, the result was inactive. As for `COc1ccc(N2C(=O)c3ccc(Cl)cc3C2=O)cc1`, the result was inactive. In the case of `COc1ccccc1C(=O)Nc1cc(Cl)ccc1C(=O)O`, the result was inactive.

Consider `CC(C)(C)c1ccc(C(=O)Nc2cc(Cl)ccc2O)cc1`, for which the outcome was inactive. Still for that read-out and setting: under `COc1cc(C(=O)Nc2cc(Cl)ccc2C(=O)O)cc(OC)c1OC` stands “inactive”; under `Cc1ccc(C(=O)Nc2cc(Cl)ccc2C(=O)O)cc1`, “inactive”. Consider `Cc1ccc(C(=O)Nc2cc(Cl)ccc2C(=O)O)c(C)c1`, for which the inhibition is 12.5% (active). For `O=c1c2ccc([N+](=O)[O-])cc2sn1-c1ccccc1`, the inhibition is 1.5%.

As for `COc1ccc(C(=O)Nc2cc(Cl)c(Br)cc2C(=O)O)cc1`, the inhibition was 22.3% (active).

For the compound `COc1ccccc1-n1sc2ccccc2c1=O`, the inhibition is 55% (active).

Consider `O=C(Cn1sc2ccccc2c1=O)Nc1cccc(C(F)(F)F)c1`, for which the inhibition was 9.3%.

On to `Cc1ccccc1N1Cc2ccccc2C1=O`, for which the outcome was inactive. On to `O=C(NCc1ccccc1)n1sc2ccccc2c1=O`, for which the inhibition is 38.3% (active). The same measure, in the same setting: under `COc1ccc(C(=O)NCC(=O)O)cc1` stands 20.5% (active). The same measure, in the same setting: then `O=C(Nc1cc(Cl)ccc1C(=O)O)c1ccc(I)cc1`, with 22.9% (active); and `O=C(Cn1sc2ccccc2c1=O)Nc1ccc(C(F)(F)F)cc1`, with 23.8% (active). On to `COc1ccc(C(=O)Nc2cc(OC)ccc2C(=O)O)cc1`, for which the inhibition was 6.9%. Regarding `O=c1cc(-c2ccccc2)sn1-c1ccccc1`, the result was inactive. Take `O=C(Cn1sc2ccccc2c1=O)Nc1ccc(I)cc1`: the inhibition was 36.2% (active). With `CN(C)c1cccc(NC(=O)Cn2sc3ccccc3c2=O)c1`, the inhibition is 16.7% (active). Same read-out and setting: under `O=C(Cn1sc2ccccc2c1=O)Nc1cccc(Br)c1` stands 22.2% (active). Turning to `COc1ccc(C(=O)Nc2cc(Br)ccc2C(=O)O)cc1`, the result was inactive. Regarding `O=C(Cn1sc2ccccc2c1=O)Nc1cccc(I)c1`, the result was inactive. Turning to `CC(=O)Nc1cc(Cl)ccc1C(=O)O`, the result was inactive. As to `O=c1c2ccc(Br)cc2sn1-c1ccccc1`, the inhibition was 33.8% (active).

With `N#Cc1ccc(NC(=O)Cn2sc3ccccc3c2=O)cc1`, the result was inactive.

Turning to `CC(C)(C)c1ccc(C(=O)Nc2c(C(=O)O)ccc(Cl)c2Cl)cc1`, the outcome was inactive.

For the origin of these results see PubChem BioAssay AID492951 (Molecular Libraries Program, Specialized Chemistry Center, …, 2010).
